# Assay results taken from ChEMBL document CHEMBL1154100, “Tetrahydroisoquinolines as dopaminergic ligands: 1-Butyl-7-chloro-6-hydroxy-tetrahydroisoquinoline, a new compound with antidepressant-like activity in mice” (Bioorg Med Chem, 2009).
# Activity calls are given as the source filed them. The calls are words filed in the database; no cut-off is given here.
# Key:
# [1] = species on record: Rattus norvegicus; assay: Selectivity for Wistar rat dopamine D2 receptor over Wistar rat dopamine D1 receptor
# [2] = biological target: Sodium-dependent dopamine transporter (Rattus norvegicus) (UniProt P23977); assay: Inhibition of DAT in Wistar rat striatal synaptosomes at 100 uM by [3H]dopamine uptake assay; format: subcellular; conditions: Brain
# Outline: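 Synaptosomes were prepared from female Wistar rat striatum at 0–4 °C. Tissue was homogenized in 0.32 M sucrose, spun twice at 1000g for 10 min, and the pooled supernatants were spun at 16,000g for 30 min. The pellet was taken up in Krebs medium (pH 7.6, with glucose). Samples were preincubated for 10 min at 37 °C with pargyline, then given 0.5 nM final [³H]dopamine for 10 min. Uptake was stopped by ice-cold dilution and rapid fiberglass filtration.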
# [3] = biological target: D(1A) dopamine receptor (Rattus norvegicus, UniProt P18901); assay: Displacement of [3H]SCH23390 from dopamine D1 receptor in Wistar rat striatal membrane by liquid scintillation counting; format: cell membranes, Striatum
# Outline: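 Female Wistar rat striatum homogenized in 50 mM Tris-HCl pH 7.4, then washed twice at 49,000g. Membranes were resuspended in Tris-ions buffer (NaCl, CaCl2, KCl, MgCl2, 0.1% ascorbate). [3H]-SCH23390 displacement was read by filtration and scintillation counting. Ki was derived using KD 0.36 nM; 3–6 independent runs in duplicate, mean SEM.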
# [4] = biological target: D(2) dopamine receptor (Rattus norvegicus, UniProt P61169); assay: Displacement of [3H]raclopride from dopamine D2 receptor in Wistar rat striatal membrane by liquid scintillation counting; format: cell membranes, Striatum; conditions: read-out: pKi (converted)
# Outline: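 Striata from female Wistar rats (200–220 g) were homogenized in 50 mM Tris-HCl (pH 7.4) and centrifuged twice at 49,000g for 15 min at 4 °C. Membranes were resuspended in Tris buffer containing 120 mM NaCl, 2 mM CaCl₂, 5 mM KCl, 1 mM MgCl₂ and 0.1% ascorbic acid (pH 7.4). Samples were filtered, washed with cold buffer and counted by scintillation. Ki was derived using a [³H]raclopride KD of 1,25 nM, from 3–6 determinations run in duplicate.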
# [5] = test system: Mus musculus; assay: Antidepressant-like activity in NMRI mouse assessed as reduction in immobility time at 16 mg/kg, ip by forced swimming test relative to control; format: functional; set-up: scale not given: the % may be the effect or the level left; conditions: route intraperitoneal
# Outline: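 Naive male NMRI mice (25–30 g) were used in randomized groups of n = 10 and tested in the dark phase. Injections (10 mL/kg) were given 30 min before testing, and saline was the vehicle. Each animal, not pre-tested, swam for 6 min in a cylinder 12 cm wide holding 13 cm of water at 23–24 °C. Immobility was scored over the last 4 min, and groups were compared with ANOVA and Fisher PLSD.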
# D(2) dopamine receptor, sequence (P61169 whole entry): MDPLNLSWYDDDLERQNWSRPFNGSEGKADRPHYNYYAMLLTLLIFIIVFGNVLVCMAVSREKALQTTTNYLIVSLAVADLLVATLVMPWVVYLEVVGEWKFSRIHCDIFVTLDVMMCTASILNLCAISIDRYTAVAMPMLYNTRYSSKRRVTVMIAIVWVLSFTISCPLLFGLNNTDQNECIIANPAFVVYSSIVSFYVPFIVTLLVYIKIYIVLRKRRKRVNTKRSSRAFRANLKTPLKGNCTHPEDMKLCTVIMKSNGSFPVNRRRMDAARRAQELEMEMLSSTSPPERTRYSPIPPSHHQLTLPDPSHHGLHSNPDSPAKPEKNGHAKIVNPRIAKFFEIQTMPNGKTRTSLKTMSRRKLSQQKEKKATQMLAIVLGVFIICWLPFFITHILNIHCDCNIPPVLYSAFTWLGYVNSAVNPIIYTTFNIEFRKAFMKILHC
# Sodium-dependent dopamine transporter (Rattus norvegicus), sequence (P23977 whole entry): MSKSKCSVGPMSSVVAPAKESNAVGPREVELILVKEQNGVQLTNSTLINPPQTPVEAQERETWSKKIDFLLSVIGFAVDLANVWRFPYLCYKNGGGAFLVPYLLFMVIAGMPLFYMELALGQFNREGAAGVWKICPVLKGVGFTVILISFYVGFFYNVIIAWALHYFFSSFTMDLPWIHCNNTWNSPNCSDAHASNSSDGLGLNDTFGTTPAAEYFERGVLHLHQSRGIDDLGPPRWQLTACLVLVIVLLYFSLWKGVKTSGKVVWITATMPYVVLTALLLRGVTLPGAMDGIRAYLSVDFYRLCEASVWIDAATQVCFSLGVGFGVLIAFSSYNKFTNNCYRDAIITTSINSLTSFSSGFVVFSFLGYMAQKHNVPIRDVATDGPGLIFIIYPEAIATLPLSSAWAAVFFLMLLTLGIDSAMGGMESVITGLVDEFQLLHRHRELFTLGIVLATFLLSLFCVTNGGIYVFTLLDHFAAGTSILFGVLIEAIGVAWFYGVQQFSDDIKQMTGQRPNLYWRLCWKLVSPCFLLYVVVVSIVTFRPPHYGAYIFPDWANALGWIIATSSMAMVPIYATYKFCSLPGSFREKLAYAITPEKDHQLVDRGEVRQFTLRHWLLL
# D(1A) dopamine receptor, sequence (P18901 whole entry): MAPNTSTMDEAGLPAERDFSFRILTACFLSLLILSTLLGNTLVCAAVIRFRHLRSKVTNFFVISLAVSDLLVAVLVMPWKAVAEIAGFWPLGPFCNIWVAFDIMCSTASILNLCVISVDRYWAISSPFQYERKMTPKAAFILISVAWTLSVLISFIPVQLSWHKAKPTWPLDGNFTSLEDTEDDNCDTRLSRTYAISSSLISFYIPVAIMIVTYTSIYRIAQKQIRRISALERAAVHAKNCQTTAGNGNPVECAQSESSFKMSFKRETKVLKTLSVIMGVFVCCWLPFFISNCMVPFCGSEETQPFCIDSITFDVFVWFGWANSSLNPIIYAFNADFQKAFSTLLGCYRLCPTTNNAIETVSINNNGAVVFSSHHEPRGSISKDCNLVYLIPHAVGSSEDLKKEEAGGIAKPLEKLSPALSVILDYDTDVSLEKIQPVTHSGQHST
SMILES,fold change (FC) [1],Activity [2],Ki [3],Ki [4],Activity [5]
COc1cc2c(cc1Cl)CCNC2c1ccccc1 (stereo not given),1.2,inactive,6000 nM,6140 nM,
COc1cc2c(cc1Cl)CCN(C)C2Cc1ccccc1 (stereo not given),0.8,inactive,1640 nM,1530 nM,
CCCCC1c2cc(OC)c(Cl)cc2CCN1C (stereo not given),2.7,inactive,7280 nM,3770 nM,
COc1cc2c(cc1Cl)CCN(C)C2c1ccccc1 (stereo not given),0.3,inactive,815 nM,2140 nM,
CN(C)CCCN1c2ccccc2CCc2ccccc21 [IMIPRAMINE],,,,,32%

# Second part, led by results:
fold change (FC) [1],Activity [2],Ki [3],Ki [4],SMILES,Activity [5]
0.07,inactive,40.3 nM,504 nM,CN1CCc2cc(Cl)c(O)cc2C1c1ccccc1 (stereo not given),
0.2,inactive,247 nM,1120 nM,Oc1cc2c(cc1Cl)CCNC2c1ccccc1 (stereo not given),
